An excerpt weighted towards active compounds, which were near 3% of everything screened.
5HT1a ag – human 5-HT1a receptor agonists, primary screen, cell-based, CHO, Ga15 NFAT-bla reporter; CHO 5-HT1a Ga15 NFAT-bla reporter, FRET ratio; 0% basal, 100% maximal reference agonist; hit rate 0.56% among 65,000; activation, % at 10 µM;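 active means activation above the screen-wide mean activation plus 3 SD, cut at about 19% in these data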
Target sequence (P08908 whole entry, looked up): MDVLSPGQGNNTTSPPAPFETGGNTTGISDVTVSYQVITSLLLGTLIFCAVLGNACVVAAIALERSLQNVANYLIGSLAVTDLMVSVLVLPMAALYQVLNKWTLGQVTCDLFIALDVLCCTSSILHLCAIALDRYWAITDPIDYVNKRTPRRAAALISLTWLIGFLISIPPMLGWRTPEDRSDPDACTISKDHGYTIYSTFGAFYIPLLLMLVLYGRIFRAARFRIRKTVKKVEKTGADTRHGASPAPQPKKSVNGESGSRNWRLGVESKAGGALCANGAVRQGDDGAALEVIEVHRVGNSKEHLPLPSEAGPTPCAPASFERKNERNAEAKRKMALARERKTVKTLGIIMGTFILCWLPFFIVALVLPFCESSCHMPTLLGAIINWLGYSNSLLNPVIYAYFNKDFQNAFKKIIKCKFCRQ
5-HT1A blocker – human 5-HT1a receptor antagonists, primary screen, cell-based, CHO, Ga15 NFAT-bla reporter; CHO 5-HT1a Ga15 NFAT-bla reporter, antagonist mode; 5-hydroxytryptamine receptor 1A (Homo sapiens), P08908; inhibition, % at 10 µM; AID 612, 2007; hit rate 0.68% among 62,000;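 active means inhibition above the mean of all tested compounds plus 3 SD, cut at about 43% in these data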;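 further: receptor stimulated by 5-CT agonist at 100 nM near EC80; beta-lactamase reporter measured by ratiometric fluorescence of a cleavable substrate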
S1P3 ag – human S1P3 receptor agonists, primary screen, cell-based, primary and confirmation, NFAT-BLA reporter | Sphingosine 1-phosphate receptor 3 (Homo sapiens), Q99500 | S1P3 NFAT-BLA reporter cells, agonism, FRET ratio; relative to 1 µM S1P, basal subtracted | activation, % at 4.5 µM | hit rate 0.1% among 60,000;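 active means activation above the screen-wide mean plus 3 SD, cut at about 4.5% in these data, passing the limit was not always enough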
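Benchmarks: high control 1 µM S1P / System: stable CHO line with human S1P3, Gα16, NFAT-BLA reporter / Dosing: single compound concentration, 4.5 µM final / Timing: 4 h compound at 37 °C, 2 h substrate at RT / Measured by: FRET β-lactamase substrate fluorescence, excitation 405 nm, 460/535 nm emission ratio, background-subtracted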
S1P1 ag pot – S1P1 agonists and agonism potentiators, primary screen, cell-based, primary and confirmation screens, CRE-bla reporter | Sphingosine 1-phosphate receptor 1 (Homo sapiens), P21453 | S1P1 CRE-bla cells, forskolin, beta-lactamase FRET, potentiator mode; S1P1 agonist co-added at EC20, 2 nM; 100% = saturating reference agonist, 0% = basal | activation, % at 9.5 µM | hit rate 0.57% among 56,000 | AID 449, 2006;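 active means activation above a cutoff set at the mean activation of all tested compounds plus 3 SD, cut at about 54% in these data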;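 further: forskolin at 4 µM as EC80 and the EC20 agonist is SEW2871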
5HT1E ag – 5-HT1E receptor agonists, primary screen, cell-based, HTS | AID 574, 2007 | CHO 5-HT1E Ga15 NFAT-bla reporter, FRET; 0% DMSO wells, 100% control agonist wells | hit rate 0.69% among 65,000 | activation, % at 6 µM;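 active means activation above a set limit, the screen-wide mean activation plus 3 SD, cut at about 8.5% in these data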
5HT1E antag – 5-HT1E receptor antagonists, primary screen, cell-based, HTS; hit rate 0.99% among 65,000; 5-hydroxytryptamine receptor 1E (Homo sapiens), P28566; CHO 5-HT1E Ga15 NFAT-bla reporter, FRET, antagonist; AID 571, 2007; inhibition, % at 6 µM;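 active means inhibition above a set limit, the mean inhibition across every tested compound plus 3 SD, cut at about 29% in these data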;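 further: signal is the 460 over 535 nm emission ratio of beta-lactamase substrate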
Hits are given with their value; - = inactive; . = not tested or not shown.

SMILES	5HT1a ag	5-HT1A blocker	S1P3 ag	S1P1 ag pot	5HT1E ag	5HT1E antag
COc1ccc(-n2c(N)c(Br)c(=O)[nH]c2=O)cc1	-	-	-	-	-	-
COc1ccc(CN2CCN(c3ncccn3)CC2)c(OC)c1	-	-	-	-	-	-
CCC(CC)C(=O)Nc1cc(C)c2c(=O)oc3ccccc3c2n1	-	-	-	-	-	31
COc1cccc(-c2cc(C(=O)Nc3ccccc3SC)no2)c1	-	-	-	89	-	-
O=C(NC1CCCC1)C(c1ccsc1)N(Cc1ccco1)C(=O)Cc1cccs1 (configuration not stated)	-	58.1	-	-	-	-
COc1ccc(CN2CCN(c3ccccn3)CC2)c(OC)c1	-	-	-	-	10.8	-
CSc1nc2ccccc2n1CC(=O)Nc1ccccc1	-	-	-	-	-	-
O=C(CCCC(=O)N1CCc2ccccc21)N1CCc2ccccc21	-	-	-	-	-	-
O=C1NC(Cc2c[nH]c3ccccc23)C(=O)N1CCOc1ccccc1 (configuration not stated)	-	-	-	-	-	-
Cc1ccc2[nH]c(=O)c(CN(Cc3ccco3)C(=O)c3ccncc3)cc2c1	-	-	-	-	-	-
Cc1nn(C(C)C(=O)O)c2ccccc12 (configuration not stated)	-	-	-	-	-	-
O=S(=O)(c1cccc(S(=O)(=O)N2CCCC2)c1)c1cccc(S(=O)(=O)N2CCCC2)c1	-	-	-	-	-	-
COc1ccc(OC)c(Nc2cc(-c3ccccc3)nc(N)n2)c1	-	62.8	-	-	-	70.3
O=C(Nc1ccc(Cl)cc1)N1CCC(c2nc(-c3ccc(F)cc3)no2)CC1	-	47.4	-	57.1	-	-
CSc1nc2[nH]c3c(c2c2nncn12)CC(C)(C)OC3	-	.	-	-	-	-
Cc1nn(-c2ccccn2)c2c1C(c1ccsc1)C1=C(CCCC1=O)N2 (configuration not stated)	-	-	-	-	-	35
Cc1ccc(/C=c2/sc3nnc(-c4ccccc4Cl)n3c2=O)o1	-	46	-	-	-	-
COc1ccc(CCNC(=O)c2ccncc2)cc1OC	-	-	-	-	-	-
c1ccc(C(Cc2nc(-c3cccnc3)no2)c2ccccc2)cc1	-	-	20	85	-	-
Cc1cnc(C(=O)Nc2cccc(-c3nnc4n3CCCCC4)c2)cn1	-	-	-	-	-	-
COc1ccc(-n2nnnc2S(=O)(=O)CC(=O)N2CCCCC2)cc1	-	92.0	-	-	-	69.1
CC(=O)Nc1nc2ccc(-c3nc4ccccc4o3)cc2s1	-	-	-	-	-	-
COc1ccccc1/C=C/CN1CCOCC1	-	-	-	.	-	-
CCC(=O)Oc1ccc2c(C)cc(=O)oc2c1C	65.0	-	-	-	-	-
COC(=O)c1ccc(C2C(C(C)=O)=C(O)C(=O)N2CCO)cc1 (configuration not stated)	-	-	-	-	-	-
Cc1ccccc1S(=O)(=O)Cc1ccc(C(=O)N2CC(C)CC(C)C2)o1 (configuration not stated)	-	-	-	-	-	-
COc1ccc(C2=Nn3c(nnc3-c3ccccc3)SC2)cc1OC	-	.	-	-	-	48.5
CCc1nc(Nc2ccc(N3CCN(C(C)=O)CC3)cc2)c2oc3ccccc3c2n1	-	-	-	-	-	33.8
Cc1ccc(-c2cc(C(F)(F)F)c(C#N)c(SCCC#N)n2)o1	34	-	-	.	-	-

High-throughput results as filed in PubChem BioAssay.
